Measured values from ChEMBL document CHEMBL3352508, “Discovery and early clinical development of 2-{6-[2-(3,5-dichloro-4-pyridyl)acetyl]-2,3-dimethoxyphenoxy}-N-propylacetamide (LEO 29102), a soft-drug inhibitor of phosphodiesterase 4 for topical treatment of atopic dermatitis” (J Med Chem, 2014).
≈ marks a conversion by molar mass, not a printed value.

Legend:
PBMC = assay: Inhibition of LPS-induced TNFalpha release in human PBMC preincubated for 30 mins before LPS stimulation measured after 18 hrs by TR-FRET assay; format: functional, cell-based
Summary of the method: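 PBMCs isolated from buffy coats (blood diluted 1:1 with saline, Lymphoprep). Supernatant TNF-α measured by TR-FRET (665/620 nm). IC₅₀ taken from inhibition curves, with LPS-stimulated and unstimulated wells as controls.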

[1] = target: 3',5'-cyclic-AMP phosphodiesterase 4D (Homo sapiens, UniProt Q08499); assay: Inhibition of human recombinant PDE4D after 1 hr by SPA in presence of radioactively labeled cAMP
Summary of the method: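 Recombinant human PDE4D (NM_006203) incubated 1 h with test compound up to 10 μM, 1 × 10⁻⁵ M cAMP and 0.021 MBq radiolabelled cAMP tracer. Substrate cleavage read by binding of AMP product to SPA beads. IC₅₀ is the molar concentration giving 50% inhibition of cleavage relative to controls, reported as a range.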

[2] = Genotoxicity in p53 competent human TK6 cells after 24 hrs by GreenScreen HC assay; format: toxicity, cell-based; details: tk6, 24 h
[3] = Solubility of the compound in 20 % hydroxypropyl-beta-cyclodextrin in water after 1 hr at room temperature; format: physicochemical
Summary of the method: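 Compound shaken in the vehicle for 1 h at room temperature, centrifuged, and the supernatant concentration determined by HPLC.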

[4] = Solubility of the compound in propylene glycol; format: physicochemical
Summary of the method: (§1)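 Compound shaken in each vehicle for 24 h at room temperature, centrifuged, and the supernatant concentration determined by HPLC.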

[5] = Solubility of the compound in 0.067 M phosphate buffer at pH 7.4; format: physicochemical
Summary of the method: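 Compound shaken in 0.067 M phosphate buffer, pH 7.4, for 24 h at room temperature; after centrifugation, supernatant concentration determined by HPLC.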

[6] = Solubility of the compound in medium chain triglyceride; format: physicochemical; summary of the method: as §1
Mustela putorius furo = assay: Toxicity in ferret assessed as emesis at 0.01 mg/kg, iv measured up to 2 hrs post dose; format: organism-based; design: dose 0.01 mg/kg, route intravenous; details: in vivo
Summary of the method: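 Ferrets received the compound intravenously, with vehicle-dosed controls. Animals were caged and watched for 2 h, counting emetic episodes and prodromic signs (nausea). Recorded: number of ferrets retching and vomiting, latency to first retch and first vomit, and numbers of retches and vomits.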

Chain of 3',5'-cyclic-AMP phosphodiesterase 4D (Q08499 whole entry): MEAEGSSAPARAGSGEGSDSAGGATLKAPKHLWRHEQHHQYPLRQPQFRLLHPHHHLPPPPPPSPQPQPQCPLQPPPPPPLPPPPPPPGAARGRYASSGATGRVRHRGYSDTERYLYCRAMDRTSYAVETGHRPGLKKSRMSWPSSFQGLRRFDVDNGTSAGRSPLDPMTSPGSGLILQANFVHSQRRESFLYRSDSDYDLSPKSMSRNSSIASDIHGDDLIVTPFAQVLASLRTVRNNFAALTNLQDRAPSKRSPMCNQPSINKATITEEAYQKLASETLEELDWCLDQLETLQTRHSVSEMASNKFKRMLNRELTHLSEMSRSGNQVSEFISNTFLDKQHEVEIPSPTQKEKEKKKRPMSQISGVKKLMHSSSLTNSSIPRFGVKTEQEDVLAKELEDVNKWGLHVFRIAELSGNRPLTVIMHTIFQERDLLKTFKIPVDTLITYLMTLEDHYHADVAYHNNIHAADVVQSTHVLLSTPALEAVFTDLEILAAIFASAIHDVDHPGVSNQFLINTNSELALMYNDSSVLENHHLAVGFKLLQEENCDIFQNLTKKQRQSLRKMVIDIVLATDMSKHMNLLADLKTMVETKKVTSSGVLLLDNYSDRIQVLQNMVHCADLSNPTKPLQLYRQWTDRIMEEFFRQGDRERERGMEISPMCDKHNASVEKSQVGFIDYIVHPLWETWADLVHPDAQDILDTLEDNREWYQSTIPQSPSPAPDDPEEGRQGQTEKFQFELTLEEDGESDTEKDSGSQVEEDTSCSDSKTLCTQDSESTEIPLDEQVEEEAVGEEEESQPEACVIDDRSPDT

SMILES | IC50 [1] | IC50 (PBMC) | further results
CCOc1c(OC)ccc(C(=O)Cc2c(Cl)cncc2Cl)c1OC | 81 nM | 259 nM | 
COc1ccc(C(=O)Nc2c(Cl)cncc2Cl)cc1OC1CCCC1 [PICLAMILAST] |  |  | solubility at 1 h [3]: 190 µg/mL (≈ 498 µM); solubility [4]: 3300 µg/mL (≈ 8660 µM); solubility [5]: 1 µg/mL (≈ 2.62 µM); solubility [6]: 2000 µg/mL (≈ 5250 µM)
Nc1nc2c([nH]1)c(=O)n(CC1CC1)c(=O)n2CC1CC1 [CIPAMFYLLINE] |  |  | Activity (Mustela putorius furo): Toxic
COc1ccc(C(=O)Cc2c(Cl)cncc2Cl)c(OCCCc2ccccc2)c1OC | 45 nM | 230 nM | 
COc1ccc(C(=O)Cc2c(Cl)cncc2Cl)c(OC)c1OC1CCCC1 | 2010 nM | 9470 nM | 
COc1ccc(C(=O)Cc2c(Cl)cncc2Cl)c(OCc2ccccc2)c1OC | 63 nM | 159 nM | 
COc1ccc(C(=O)Cc2c(Cl)cncc2Cl)c(OCC(=O)N(C)c2ccccc2)c1OC | 61 nM | 113 nM | 

Now from value to compound, other results behind:

IC50 [1] | SMILES | IC50 (PBMC) | further results
13 nM | COCCNC(=O)COc1c(C(=O)Cc2c(Cl)cncc2Cl)ccc(OC)c1OC | 17 nM | Activity [2]: Non-toxic
5 nM | COc1ccc(C(=O)Cc2c(Cl)c[n+]([O-])cc2Cl)c(OCC(=O)NCc2ccccc2)c1OC | 11 nM | 
11 nM | CNC(=O)c1ccc(CCOc2c(C(=O)Cc3c(Cl)cncc3Cl)ccc(OC)c2OC)cc1 | 12 nM | 
13 nM | COc1ccc(C(=O)Cc2c(Cl)cncc2Cl)cc1OC | 11 nM | 
8 nM | COc1ccc(C(=O)Cc2c(Cl)cncc2Cl)c(OCCc2ccc(O)cc2)c1OC | 30 nM | 
20 nM | COc1ccc(C(=O)Cc2c(Cl)cncc2Cl)c(OCC(N)=O)c1OC | 55 nM | 
